# From PubChem BioAssay
# This is a sample that favours compounds with a hit; in the whole collection about 2.5% have one here.
# mABHD4 FP = inhibits mouse alpha/beta hydrolase domain 4; purified mABHD4, FP-Rh probe fluorescence polarization; 370,000 tested, 0.54% active; inhibition, % at 8.92 µM;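 active means inhibition exceeding the mean over every tested compound plus 3 SD, cut at about 30% in these data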;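 further: 0% = plate median of compound wells and 100% = S159A mutant with DMSO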
#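 Test system: mABHD4 protein | Buffer or medium: HEPES pH 7.0 buffer, 150 mM NaCl, 0.01% Pluronic F-127 | Probe or stimulus: FP-Rh fluorescent activity-based probe, added after compound pre-incubation | Timing: Pre-incubation 45 min, probe exposure 60 min, at 25 °C | Technique: Fluorescence polarization, excitation 525 nm, emission 598 nm, BODIPY TMR filters | Repeats: Single well per compound (singlicate)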
# TCR CD3 inh = inhibitors of human TCR-CD3 interaction | inhibition, % at 9.4 µM | 360,000 tested, 0.37% active | AID 651800 | TAMRA-labeled TCR probe fluorescence, biochemical;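 further: recombinant mutant TCR 2C K166C tagged with TAMRA read by polarization; 0% = receptor in buffer alone and 100% = receptor with positive control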
# HTRA1 inh = inhibitors of human serine peptidase HTRA1 | recombinant HTRA1, FP-rhodamine activity-based probe, fluorescence polarization | inhibition, % at 5.96 µM | 340,000 tested, 0.5% active | AID 504803; in the data active means inhibition above about 36%;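 further: 0% = enzyme with DMSO and 100% = wells lacking enzyme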
# PRMT1 FP inh = blocks human protein arginine methyltransferase 1 | inhibition, % at 2.79 µM | recombinant PRMT1, activity-based probe fluorescence polarization | 370,000 tested, 1.3% active | Q99873;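 active means inhibition above about 21% made by adding two undisclosed values, limit read from the data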
# SIAE inh = blocks human sialic acid acetylesterase. Q9HAT2. SIAE FP-Rh probe binding, fluorescence polarization. inhibition, % at 9.66 µM. 370,000 tested, 0.69% active. AID 1053197;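 active means inhibition above a cutoff: mean of compounds within the control limits plus 3 SD of those, cut at about 17% in these data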;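 further: 0% = plate median of compound wells and 100% = probe without SIAE protein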
# Target sequence (Q9HAT2 whole entry, looked up): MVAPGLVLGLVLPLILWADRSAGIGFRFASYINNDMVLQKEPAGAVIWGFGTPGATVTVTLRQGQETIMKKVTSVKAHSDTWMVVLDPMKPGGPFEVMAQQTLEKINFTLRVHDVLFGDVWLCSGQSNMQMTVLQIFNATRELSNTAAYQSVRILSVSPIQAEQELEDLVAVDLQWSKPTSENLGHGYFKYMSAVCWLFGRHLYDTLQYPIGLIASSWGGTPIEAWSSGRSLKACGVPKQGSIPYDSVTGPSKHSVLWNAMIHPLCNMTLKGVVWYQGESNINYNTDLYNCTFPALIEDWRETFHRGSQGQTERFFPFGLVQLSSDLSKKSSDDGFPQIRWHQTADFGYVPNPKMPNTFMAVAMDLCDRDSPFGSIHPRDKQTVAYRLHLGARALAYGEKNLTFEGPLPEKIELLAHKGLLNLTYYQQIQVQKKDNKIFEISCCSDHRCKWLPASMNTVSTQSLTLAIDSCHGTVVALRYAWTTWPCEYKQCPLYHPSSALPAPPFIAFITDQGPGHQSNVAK
# HTRA1 conf = confirmation of human HTRA1 inhibitors | 1,600 tested, 66% active | inhibition, % at 5.96 µM | shares compounds with HTRA1 inh | recombinant HTRA1, FP-rhodamine activity-based probe, fluorescence polarization;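 active means mean inhibition over three repeats above a set limit taken from the earlier primary screen, cut at about 37% in these data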;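 further: 0% = HTRA1 with DMSO and 100% = wells lacking HTRA1; inhibitors block probe binding so polarization drops and inhibition rises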
# BSA probe FL = interferes with TAMRA-BSA probe, flagging TCR-CD3 hits | inhibition, % at 9.4 µM | shares compounds with TCR CD3 inh | TAMRA-labeled BSA probe fluorescence counterscreen | 1,200 tested, 10% active; in the data active means inhibition above about 23%;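 further: 0% = buffer low control and 100% = reference high control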
# TCR-CD3 inh conf = confirmation of human TCR-CD3 interaction inhibitors | 1,200 tested, 48% active | inhibition, % at 9.4 µM | TAMRA-labeled TCR probe fluorescence binding assay | shares compounds with TCR CD3 inh
# PRMT1 confirm = PRMT1 (human) inhibition, FP confirmation. inhibition, % at 2.79 µM. 3,300 tested, 42% active. shares compounds with PRMT1 FP inh. recombinant His-PRMT1, activity-based probe fluorescence polarization;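 active means mean inhibition across replicates above the hit cutoff derived for the earlier primary screen, cut at about 22% in these data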
# mABHD4 conf = ABHD4 (mouse) inhibition, FP confirmation | purified mABHD4, FP-Rh probe fluorescence polarization | 1,800 tested, 55% active | AID 720658 | shares compounds with mABHD4 FP | inhibition, % at 8.92 µM;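 active means mean inhibition across replicates above the hit cutoff set in the primary screen, cut at about 30% in these data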;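 further: 0% = wild-type ABHD4 with DMSO and 100% = catalytically dead S159A mutant with DMSO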
# * = called active by the depositor; . = no result shown. Unless noted, no stated cut-off is given here; in the data, active means inhibition above about 19%; inactive means the rest.
SMILES,mABHD4 FP,TCR CD3 inh,HTRA1 inh,PRMT1 FP inh,SIAE inh,HTRA1 conf,mABHD4 conf,others
O=[N+]([O-])c1ccc(NN=Cc2cccc([N+](=O)[O-])c2)cc1,6,-3,-2,2,15,.,.,
COc1ccc2[nH]c3c4c(ccc3c2c1)C(=O)C=CC4=O,56*,1,80*,20,1,53*,51*,
Cc1ccc(S(=O)(=O)/N=C2\C=C(Nc3cccc(C(=O)O)c3)C(=O)c3ccccc32)cc1,33*,0,52*,2,4,30,62*,
CC(C1SC(=S)NC1=O)C1SC(=S)NC1=O (stereo unspecified),46*,7,60*,89*,-3,47*,20,PRMT1 confirm=51*
C=CCN=c1scc(-c2ccco2)n1/N=C/c1ccc(O)c(O)c1O,49*,21*,72*,29*,2,86*,60*,BSA probe FL=-20;TCR-CD3 inh conf=14;PRMT1 confirm=31*
Oc1c(CN2CCOCC2)cc(CN2CCOCC2)cc1CN1CCOCC1,-1,-6,0,2,1,.,.,
Cc1ccc(S(=O)(=O)c2cc(Nc3ccccc3)ccc2O)cc1,19,2,16,10,13,.,.,
N#C/C(=C\c1ccc(O)c(O)c1)C(=O)N1CCc2ccccc21,55*,12,71*,8,8,86*,16,
CC(C)(C)OC(=O)NCc1ccccc1/C=C/S(=O)(=O)NCc1ccc(F)cc1,-10,.,.,-6,-6,.,.,
O=C(NCc1ccccn1)C1Nc2ccc(C(F)(F)F)cc2C2C=CCC12 (stereo unspecified),32*,-6,45*,10,16,4,4,
Cc1[nH]n(-c2cccc(Cl)c2)c(=O)c1-c1ccccc1,-5,-5,-12,-2,1,.,.,
Cc1cccc(N=NC(=S)NNc2cccc(C)c2)c1,32*,1,36*,-4,6,45*,58*,
COc1ccccc1NC(=O)OCCN1CCCC12CCC(c1ccccc1)CC2 (stereo unspecified),0,.,.,7,1,.,.,
CCOC(=O)c1c(-c2ccccc2)oc2cc(CN(C)C)c(O)c(CN(C)C)c12,14,-1,44*,26*,3,51*,.,PRMT1 confirm=3
Cc1[nH]n2c(=O)cc(-c3ccc([N+](=O)[O-])cc3)nc2c1-c1ccccc1,48*,4,40*,-2,10,87*,72*,
CCOC(=O)c1ccc(CC(=O)c2ccc(O)c(O)c2O)o1,31*,21*,53*,43*,3,82*,24,BSA probe FL=-15;TCR-CD3 inh conf=21*;PRMT1 confirm=7
CN(Cc1ccccc1)C(=O)OCc1cn(Cc2cc(F)ccc2F)nn1,-1,.,.,1,-3,.,.,
O=[N+]([O-])c1ccccc1NC(=S)N/N=C/c1ccc(O)c(O)c1,51*,20*,80*,8,8,73*,36*,BSA probe FL=-16;TCR-CD3 inh conf=20*
CNc1ccc(Br)cc(C(=O)/C=C/c2ccc3c(c2)OCO3)c1=O,40*,18,44*,25*,11,13,44*,
COc1ccc(-c2noc(C3CCCN(C(=O)Nc4ccc(Cl)cc4)C3)n2)cc1 (stereo unspecified),-23,.,.,-3,-9,.,.,
COc1ccccc1NC(=O)CCCCCN1C(=O)c2cccc([N+](=O)[O-])c2C1=O,1,3,-1,1,-2,.,.,
O=C1C=C(N2CCOCC2)c2ccccc2C1=O,24,1,21,4,-10,.,.,
COc1ccccc1NC(=O)C(=O)NNS(=O)(=O)c1ccc2ccccc2c1,2,3,-10,2,1,.,.,
Cc1ccc(/C=c2\sc3nc(-c4ccco4)nn3c2=O)o1,.,.,9,.,.,.,.,
CC1(C)CC(=O)C(C=Nc2ccc(C(=O)c3ccccc3)cc2N=CC2=C(O)CC(C)(C)CC2=O)=C(O)C1,30*,-8,41*,77*,-9,15,8,PRMT1 confirm=0
SMILES,mABHD4 FP,TCR CD3 inh,HTRA1 inh,PRMT1 FP inh,SIAE inh,HTRA1 conf,mABHD4 conf,others
Nc1nnc(CC(=O)N/N=C/c2cccc([N+](=O)[O-])c2)s1,6,12,1,4,-2,.,.,
C/C(=N/NC(=O)c1cccnc1)c1cccc(O)c1,-1,.,.,2,9,.,.,
N#C/C(=C\c1ccc(O)c(O)c1)C(=O)c1ccc(O)c(O)c1,24,23*,34,35*,11,.,.,BSA probe FL=12;TCR-CD3 inh conf=72*;PRMT1 confirm=19
CCCCCCCCCCCCCCCC[n+]1cccc(C(=O)N(CC)CC)c1,43*,0,58*,-2,0,65*,48*,
O=C(N/N=C/c1c(O)ccc2ccccc12)c1ccc(Br)o1,38*,26*,48*,1,12,42*,10,BSA probe FL=-13;TCR-CD3 inh conf=22*
CCCCCCCCCCCCCCCC[n+]1ccccc1,54*,5,70*,-4,1,77*,50*,
C#CCOCCOCCOCCNc1nc(N2CCOCC2)nc(N2CCN(C(=O)[C@H](CCC(=O)O)n3cc(C(N)CO)nn3)CC2)n1 (stereo partly specified),-1,.,.,4,-2,.,.,
COC(=O)[C@]12C[C@H](CC(=O)NCc3cccc(C(F)(F)F)c3)C(=O)N(Cc3ccc(Cl)cc3Cl)C1=C[C@H](C(C)C)O[C@@H]2C1CC1,-7,.,.,0,4,.,.,
CN=c1scc(-c2cccs2)n1/N=C/c1ccc(O)c(O)c1O,56*,28*,82*,40*,13,73*,74*,BSA probe FL=-20;TCR-CD3 inh conf=23*;PRMT1 confirm=38*
O=S1(=O)c2ccc(N3CC[C@H](O)C3)cc2O[C@@H]2CCN1C2,-4,.,.,-8,0,.,.,
O=C(CN1C(=O)C2C3C=CC(C3)C2C1=O)OCC(=O)c1ccc(Cl)cc1 (stereo unspecified),1,5,2,-4,3,.,.,
